According to ChEMBL document CHEMBL2407023, “trans-Resveratrol in Gnetum gnemon protects against oxidative-stress-induced endothelial senescence” (J Nat Prod, 2013):
Active and inactive are the calls of the source. No cut-off for these calls is given here.

Assays:
[1] = molecular target: T1, NAD-dependent protein deacetylase sirtuin-1 (Homo sapiens) (UniProt Q96EB6); assay: Induction of SIRT1-mediated NRF-1 expression in H2O2-induced HUVEC pretreated for 1 day followed by compound washout and H2O2-treatment measured after 10 days by RT-PCR analysis; type: cell-based
T1 sequence (whole entry): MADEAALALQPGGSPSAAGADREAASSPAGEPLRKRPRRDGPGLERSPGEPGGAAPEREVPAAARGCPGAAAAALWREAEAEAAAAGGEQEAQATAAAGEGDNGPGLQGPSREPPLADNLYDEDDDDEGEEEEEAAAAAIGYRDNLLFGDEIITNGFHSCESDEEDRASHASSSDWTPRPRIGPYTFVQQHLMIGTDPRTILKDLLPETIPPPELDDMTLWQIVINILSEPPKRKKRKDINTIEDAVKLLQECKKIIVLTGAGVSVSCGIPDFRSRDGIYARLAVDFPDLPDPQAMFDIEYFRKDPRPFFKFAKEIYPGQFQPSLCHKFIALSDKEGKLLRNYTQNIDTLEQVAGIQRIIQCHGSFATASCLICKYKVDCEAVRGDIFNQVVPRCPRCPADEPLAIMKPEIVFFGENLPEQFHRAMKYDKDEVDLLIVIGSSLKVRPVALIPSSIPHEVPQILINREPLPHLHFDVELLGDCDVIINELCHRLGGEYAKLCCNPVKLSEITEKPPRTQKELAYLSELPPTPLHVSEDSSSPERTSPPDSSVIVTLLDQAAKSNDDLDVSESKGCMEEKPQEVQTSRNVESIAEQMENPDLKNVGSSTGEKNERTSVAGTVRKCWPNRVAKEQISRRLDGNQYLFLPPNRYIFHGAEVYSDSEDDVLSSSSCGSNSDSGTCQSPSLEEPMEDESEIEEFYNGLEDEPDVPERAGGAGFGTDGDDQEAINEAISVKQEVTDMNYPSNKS
Summary of the method: (§1)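 HUVEC were treated with compound at 100 μmol/L and H2O2 as in the senescence protocol. Total RNA was DNase-treated, then reverse transcribed with random hexamers and oligo d(T). mRNA was quantified by SYBR green real-time PCR relative to β-actin. Primer quality was checked by dissociation curves, standard-curve slopes and no-RT reactions.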

[2] = molecular target: T1, NAD-dependent protein deacetylase sirtuin-1 (Homo sapiens); assay: Induction of SIRT1-mediated TFAM expression in H2O2-induced HUVEC pretreated for 1 day followed by compound washout and H2O2-treatment measured after 10 days by RT-PCR analysis; type: cell-based; summary of the method: as §1
[3] = system: HUVEC; assay: Induction of mitochondrial biogenesis in H2O2-induced HUVEC at 100 umol/L pretreated for 1 day followed by compound washout and H2O2-treatment measured after 10 days by MitoTracker Red staining-based assay; type: functional, cell-based; settings: Homo sapiens
Summary of the method: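 HUVEC were grown in chamber slides to 80% confluence and treated with compound at 100 μmol/L plus H2O2. At 10 days after H2O2, cells were stained 15 min with 100 nM MitoTracker Red CMXRos in prewarmed medium. Nuclei were counterstained with DAPI and cells imaged by fluorescence microscopy.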

[4] = molecular target: T1, NAD-dependent protein deacetylase sirtuin-1 (Homo sapiens); assay: Activation of SIRT1 (unknown origin) by fluorescence assay
Summary of the method: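 HUVEC exposed to compounds at 100 μmol/L were assayed for SIRT1 activity with a fluorescent SIRT1 activity kit, following the manufacturer's protocol. NAD+ was the positive control. Comparison was against vehicle control, n = 3.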

[5] = system: HUVEC; assay: Effect on eNOS expression in H2O2-induced HUVEC pretreated for 1 day followed by compound washout and H2O2-treatment measured after 10 days by immunoblotting analysis; type: functional, cell-based; settings: Homo sapiens
Summary of the method: (§2)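 HUVEC at PDL 10−11 were pretreated 1 day with compound at 100 μmol/L in EGM-2 (vehicle 0.05% DMSO). Cells were washed and exposed to 100 μmol/L H2O2 for 1 h. They were then reseeded and cultured 10 days with compound. Lysates were made in Tris/NP40/SDS buffer with protease and phosphatase inhibitors and immunoblotted. β-actin was the loading reference, with ECL detection.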

[6] = system: HUVEC; assay: Effect on PAI-1 expression in H2O2-induced HUVEC pretreated for 1 day followed by compound washout and H2O2-treatment measured after 10 days by immunoblotting analysis; type: functional, cell-based; settings: Homo sapiens; summary of the method: as §2
[7] = system: HUVEC; assay: Effect on SIRT1 expression in H2O2-induced HUVEC pretreated for 1 day followed by compound washout and H2O2-treatment measured after 10 days by immunoblotting analysis; type: functional, cell-based; settings: Homo sapiens; summary of the method: as §2
[8] = system: HUVEC; assay: Effect on p53 expression in H2O2-induced HUVEC pretreated for 1 day followed by compound washout and H2O2-treatment measured after 10 days by immunoblotting analysis; type: functional, cell-based; settings: Homo sapiens; summary of the method: as §2
[9] = system: HUVEC; assay: Inhibition of H2O2-induced HUVEC senescence assessed as change in cellular morphology pretreated for 1 day followed by compound washout and H2O2-treatment measured after 10 days by hematoxylin staining-based assay; type: functional, cell-based; settings: Homo sapiens
Summary of the method: (§3)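 HUVEC at PDL 10−11 were grown to 80% confluence and pretreated 1 day with compound at 100 μmol/L (vehicle 0.05% DMSO). After washing, they received 100 μmol/L H2O2 for 1 h and were reseeded at 1 × 10^6 per dish. Culture continued 10 days with compound. Fixed cells were scored for SA-βgal-positive proportion, with hematoxylin counterstain for morphology; n = 3.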

[10] = system: HUVEC; assay: Inhibition of H2O2-induced HUVEC senescence pretreated for 1 day followed by compound washout and H2O2-treatment measured after 10 days by SA-beta galactosidase staining-based assay; type: functional, cell-based; settings: Homo sapiens; summary of the method: as §3

- Activity [1]: Active
- Activity [2]: Active
- Activity [4]: Active
- inhibition [10]: Active
Structure (SMILES): Oc1ccc(/C=C/c2cc(O)cc(O)c2)cc1
- Activity [3]: Active
- Activity [5]: Active
- Activity [6]: Active
- Activity [7]: Active
- Activity [8]: Active
- inhibition [9]: Active
